Measurements from PubChem BioAssay AID1483 (NMMLSC, 2009).
This is one part of the list. A number with no mark means an inactive call. Calls of active or inactive are those of the source.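 The calls were made as follows: active = fluorescence beyond the plate control mean plus 3 SD, with a fluorescence-to-maximum score over 2 (cut at about 25 in these data); inactive = the rest.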

Test: compound autofluorescence in ABCB1-expressing CCRF-Adr cells, confirmation, artefact control for ABC transporter inhibitor project, cell-based, 488/530 nm, flow cytometry (AID 1483)
Details: compound autofluorescence 488/530 nm, at 6.6 µM, hits give high values
Procedure, shortened: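 Probe or stimulus: JC-1 substrate omitted | Assay system: Drug-resistant CCRF-Adr cells | Compound dosing: One dose, 6.6 µM | Measure: Compound-treated cell MFI minus DMSO-treated cell MFI | Control set: DMSO-treated cell wells as background reference | Times: Compound with cells 10 min end-over-end rotation, 25 °C, immediate read | Signal: Flow cytometric MFI, 530 ± 20 nm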

| SMILES | fluorescence |
| --- | --- |
| O=C(Cc1c[nH]c2ccccc12)N/N=C/c1cccc(F)c1 | 4.76 |
| COc1ccc(C)cc1NC(=O)C(Sc1ccccc1)c1ccccc1 (stereo not drawn) | -2.64 |
| COc1cccc(NC(=O)c2ccc(Cn3cc([N+](=O)[O-])cn3)o2)c1 | 5.61 |
| Cc1c(CCOC(=O)CC23CC4CC(CC(C)(C4)C2)C3)sc[n+]1Cc1ccc([N+](=O)[O-])cc1 | -2.94 |
| CCOC(=O)c1sc(NC(=O)CSc2nnc(-c3ccco3)o2)c(C(=O)OCC)c1C | 0.61 |
| Cc1cccc2cc(CN(Cc3cccs3)C(c3nnnn3C3CCCC3)C(C)C)c(=O)[nH]c12 (stereo not drawn) | -4.84 |
| CCN1/C(=C/c2ccc3ccc(C)cc3[n+]2CC)Sc2ccccc21 | 130 (active) |
| C/C(=N\Nc1ncc(Cl)cc1Cl)c1ccc(S(=O)(=O)NCc2ccco2)cc1 | -2.49 |
| COc1ccc(-n2c(C)cc(C(=O)COC(=O)c3cc(OC)c(OC)cc3NC(=O)c3cccs3)c2C)cc1 | 2.26 |
| CCOCC(=O)Nc1sc2c(c1C(=O)OCC)CCCC2 | 0.31 |
| Cc1ccc(OCC(O)CN2CCN(CC(O)COc3ccc(C)cc3Cl)CC2)c(Cl)c1 (stereo not drawn) | 22.4 |
| C=CCn1c(SCCOc2ccc(OC)cc2)nnc1C(NC(=O)c1ccc(OC)cc1)C(C)C (stereo not drawn) | 180 (active) |
| Cc1ccc(-n2c(SCC(=O)Nc3ncc(Cl)cc3Cl)nc3ccccc32)cc1 | -0.64 |
